Assay [1] concerns Klebsiella pneumoniae. Put plainly: Antimicrobial activity against rifampin resistant Klebsiella pneumoniae 52145R assessed as growth inhibition by Etest method. Type of assay: functional. The gist of the method: (§1)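 MICs were read from Etest strips following the manufacturer's instructions. The parent strain is a spontaneous rifampin-resistant mutant of clinical isolate 52145 (serotype O1:K2), grown in LB at 37°C. The acrB and acrR knockouts were made from it by insertion-duplication via homologous recombination with plasmid pFS100.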

Assay [2] concerns Klebsiella pneumoniae. Put plainly: Antimicrobial activity against rifampin resistant Klebsiella pneumoniae 52deltaacrB containing isogenic acrB knockout assessed as growth inhibition by Etest method. Type of assay: functional. A digest of the protocol: as §1
Assay [3] has as its system Klebsiella pneumoniae. Put plainly: Antimicrobial activity against rifampin resistant Klebsiella pneumoniae 52deltaacrR containing isogenic acrR knockout assessed as growth inhibition by Etest method. Format: functional. A digest of the protocol: as §1
In assay [4] the test system is Klebsiella pneumoniae. As to the kind of experiment: Antimicrobial activity against rifampin resistant Klebsiella pneumoniae 52145R assessed as growth inhibition at 0.1 ug/ml in presence of 50 uM uncoupler CCCP and glucose by Etest method. Format: functional, organism-based. The gist of the method:
(§2)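 Exponential-phase LB cultures (37°C) were harvested and resuspended at ca. 2.1 x 10^5 CFU/ml in 1% tryptone-PBS, pH 7.4. They were exposed to polymyxin B 0.1 µg/ml for 30 min at 37°C, either alone, after de-energizing with 50 µM CCCP, or with 0.4% glucose. Colony counts are given as % of unexposed cells, in duplicate on at least three occasions.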

Assay [5] concerns Klebsiella pneumoniae. As to the kind of experiment: Antimicrobial activity against rifampin resistant Klebsiella pneumoniae 52145R assessed as growth inhibition at 0.1 ug/ml in presence of 50 uM uncoupler CCCP by Etest method. Format: functional, organism-based. The gist of the method:
as §2

In assay [6] the test system is Klebsiella pneumoniae. Put plainly: Antimicrobial activity against rifampin resistant Klebsiella pneumoniae 52deltaacrB containing isogenic acrB knockout assessed as growth inhibition at 0.1 ug/ml by Etest method. Type of assay: functional, organism-based.

≈ marks a conversion by molar mass, not a printed value. Calls of active or inactive are those of the source. No cut-off for these calls is given here.

As to `C[C@@H](O)[C@H]1C(=O)N2C(C(=O)O)=C(S[C@@H]3CN[C@H](C(=O)Nc4cccc(C(=O)O)c4)C3)[C@H](C)[C@H]12`, the MIC in the assay with Klebsiella pneumoniae [1], in the assay on Klebsiella pneumoniae [2] and with Klebsiella pneumoniae [3] was 0.012 µg/mL (≈ 0.0252 µM) throughout.
On to `CO/N=C(\C(=O)N[C@@H]1C(=O)N2C(C(=O)O)=C(COC(C)=O)CS[C@H]12)c1csc(N)n1` [CEFOTAXIME], for which the minimal inhibitory concentration (MIC) with Klebsiella pneumoniae [1] is 0.125 µg/mL (≈ 0.274 µM); in the assay on Klebsiella pneumoniae [2], 0.06 µg/mL (≈ 0.132 µM); in the assay with Klebsiella pneumoniae [3], 4 µg/mL (≈ 8.78 µM).
Consider `CO[C@@]1(NC(=O)Cc2cccs2)C(=O)N2C(C(=O)O)=C(COC(N)=O)CS[C@@H]21` [CEFOXITIN], for which the MIC came out at 8 µg/mL (≈ 18.7 µM) in the assay with Klebsiella pneumoniae [1], 4 µg/mL (≈ 9.36 µM) with Klebsiella pneumoniae [2] and 32 µg/mL (≈ 74.9 µM) in the assay with Klebsiella pneumoniae [3].
On the same counts, the results for `O=C(N[C@H](CO)[C@H](O)c1ccc([N+](=O)[O-])cc1)C(Cl)Cl` [CHLORAMPHENICOL] are 2 µg/mL (≈ 6.19 µM), 1 µg/mL (≈ 3.09 µM) and 4 µg/mL (≈ 12.4 µM).
Regarding `O=C(O)c1cn(C2CC2)c2cc(N3CCNCC3)c(F)cc2c1=O` [CIPROFLOXACIN], in the assay on Klebsiella pneumoniae [2], the MIC is 0.008 µg/mL (≈ 0.0241 µM).
Regarding `CC[C@H]1OC(=O)[C@H](C)[C@@H](O[C@H]2C[C@@](C)(OC)[C@@H](O)[C@H](C)O2)[C@H](C)[C@@H](O[C@@H]2O[C@H](C)C[C@H](N(C)C)[C@H]2O)[C@](C)(O)C[C@@H](C)C(=O)[C@H](C)[C@@H](O)[C@]1(C)O` [ERYTHROMYCIN], the minimum inhibitory concentration (MIC) was determined as 32 µg/mL (≈ 43.6 µM) with Klebsiella pneumoniae [1], 8 µg/mL (≈ 10.9 µM) with Klebsiella pneumoniae [2] and 32 µg/mL (≈ 43.6 µM) with Klebsiella pneumoniae [3].
Regarding `C[C@@H](O)[C@H]1C(=O)N2C(C(=O)O)=C(SCCNC=N)C[C@H]12` [IMIPENEM ANHYDROUS], the MIC with Klebsiella pneumoniae [1], in the assay on Klebsiella pneumoniae [2] and in the assay on Klebsiella pneumoniae [3] was 0.125 µg/mL (≈ 0.418 µM) in each case.
With `C[C@H]1COc2c(N3CCN(C)CC3)c(F)cc3c(=O)c(C(=O)O)cn1c23.C[C@H]1COc2c(N3CCN(C)CC3)c(F)cc3c(=O)c(C(=O)O)cn1c23.O` [LEVOFLOXACIN], the minimum inhibitory concentration (MIC) with Klebsiella pneumoniae [1] amounted to 0.09 µg/mL; with Klebsiella pneumoniae [2], 0.006 µg/mL; with Klebsiella pneumoniae [3] it was 0.19 µg/mL.
On to `C[C@@H](O)[C@H]1C(=O)N2C(C(=O)O)=C(S[C@@H]3CN[C@H](C(=O)N(C)C)C3)[C@H](C)[C@H]12` [MEROPENEM], for which the MIC in the assay with Klebsiella pneumoniae [1], in the assay with Klebsiella pneumoniae [2] and in the assay with Klebsiella pneumoniae [3] was 0.03 µg/mL (≈ 0.0782 µM) in each case.
Take `CCn1cc(C(=O)O)c(=O)c2ccc(C)nc21` [NALIDIXIC ACID]: the minimum inhibitory concentration (MIC) was 4 µg/mL (≈ 17.2 µM) in the assay with Klebsiella pneumoniae [1], 0.5 µg/mL (≈ 2.15 µM) with Klebsiella pneumoniae [2] and 8 µg/mL (≈ 34.4 µM) in the assay on Klebsiella pneumoniae [3].
On the same counts, the results for `CN(C)[C@@H]1C(O)=C(C(N)=O)C(=O)[C@@]2(O)C(O)=C3C(=O)c4c(O)cccc4[C@@](C)(O)[C@H]3C[C@@H]12` [TETRACYCLINE] are 2 µg/mL (≈ 4.5 µM), 0.25 µg/mL (≈ 0.563 µM) and 4 µg/mL (≈ 9 µM).
For `NC[C@H]1O[C@H](O[C@H]2[C@H](O)[C@@H](O[C@H]3O[C@H](CO)[C@@H](O)[C@H](N)[C@H]3O)[C@H](N)C[C@@H]2N)[C@H](N)C[C@@H]1O` [TOBRAMYCIN] the same measures were 0.25 µg/mL (≈ 0.535 µM), 0.125 µg/mL (≈ 0.267 µM) and 0.25 µg/mL (≈ 0.535 µM).
On the same counts, the results for GENTAMICIN are 0.25 µg/mL, 0.06 µg/mL and 0.25 µg/mL.
For the molecule POLYMYXIN B, the “growth inhibition (GI)” value in the assay on Klebsiella pneumoniae [4] was “inactive”. Besides, the “growth inhibition (GI)” value in the assay with Klebsiella pneumoniae [5] and in the assay on Klebsiella pneumoniae [6] was “Active” throughout.

These data come from ChEMBL document CHEMBL1212756, “Klebsiella pneumoniae AcrAB efflux pump contributes to antimicrobial resistance and virulence” (2010).
